Laboratory results as given in ChEMBL document CHEMBL5532647, “Design, synthesis, ADME and biological evaluation of benzylpiperidine and benzylpiperazine derivatives as novel reversible monoacylglycerol lipase (MAGL) inhibitors” (Eur J Med Chem, 2024).
Values after ≈ are worked out from the molar mass of the structure shown. Active and inactive are the calls of the source. No cut-off for these calls is given here.

What was measured:
[1] = biological target: T1, Fatty-acid amide hydrolase 1 (Mus musculus) (UniProt O08914); assay: Inhibition of mouse brain FAAH at 10 uM incubated with compound for 25 mins by TAMRA-FP probe based SDS-PAGE analysis; assay type: tissue-based
T1 sequence (whole entry): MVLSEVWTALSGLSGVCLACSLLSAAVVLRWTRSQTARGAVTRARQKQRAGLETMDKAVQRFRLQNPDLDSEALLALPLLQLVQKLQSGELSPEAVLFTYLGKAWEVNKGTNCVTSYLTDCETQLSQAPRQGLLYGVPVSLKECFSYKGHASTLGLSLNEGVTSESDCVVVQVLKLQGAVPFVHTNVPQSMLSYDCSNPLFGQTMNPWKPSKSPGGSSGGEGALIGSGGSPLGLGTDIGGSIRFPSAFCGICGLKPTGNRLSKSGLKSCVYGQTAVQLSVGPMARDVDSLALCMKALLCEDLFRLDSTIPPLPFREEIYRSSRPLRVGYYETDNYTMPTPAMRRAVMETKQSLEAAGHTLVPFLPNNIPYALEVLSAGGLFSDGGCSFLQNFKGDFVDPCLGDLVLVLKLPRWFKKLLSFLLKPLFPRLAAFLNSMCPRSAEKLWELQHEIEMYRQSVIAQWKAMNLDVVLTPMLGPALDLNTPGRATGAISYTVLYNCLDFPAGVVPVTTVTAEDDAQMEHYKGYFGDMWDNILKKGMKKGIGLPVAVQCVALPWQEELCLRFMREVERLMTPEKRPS
In short: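 Mouse brain membranes (2 mg/mL final, in PBS) preincubated 25 min at 25 °C with test compound (10 μM final) or DMSO vehicle. Controls: JZL-184, URB597 4 μM, WWL70 10 μM, THL, MAFP 5 μM. TAMRA-FP 125 nM final added for 5 min at 25 °C. Reaction stopped with Laemmli buffer, 3 min at 25 °C then 10 min at 90 °C. Separation by 10% SDS-PAGE, fluorescence scanning, three independent experiments.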

[2] = Thermodynamic aqueous solubility of the compound by LC-MS/MS analysis; assay type: physicochemical; conditions: read-out: Therm_solubility
In short: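 Solid compound (1 mg) shaken overnight in 1 mL distilled water at room temperature. Suspension passed through a 0.45 μm nylon filter. Dissolved compound quantified in triplicate by UV/LC-MS or LC-MS/MS against a calibration curve of compound in methanol.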

[3] = Apparent permeability of the compound by PAMPA method; assay type: ADME
In short: (§1)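 Donor solution made from 1 mM DMSO stock diluted in 25 mM phosphate buffer pH 7.4 to 500 μM final. Filter coated with 1% (w/v) phosphatidylcholine in dodecane. Acceptor was 1:1 v/v DMSO/phosphate buffer. Sandwich incubated 5 h at room temperature. Compound in donor and acceptor wells quantified by UV/LC-MS.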

[4] = Permeability of the compound assessed as membrane retention rate by PAMPA method; assay type: ADME; in short: as §1
[5] = Metabolic stability in human liver microsome in presence of NADPH-regenerating system by UV/LC-MS analysis; assay type: ADME; conditions: microsomes
In short: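 Compound incubated 1 h at 37 °C with human liver microsomes (0.2 mg/mL) and an NADPH-regenerating system (NADPH 0.2 mM, NADP+ 1 mM, glucose-6-phosphate 4 mM, G6PDH 4 unit/mL, MgCl2 48 mM) in 25 mM phosphate buffer pH 7.4. Quenched with acetonitrile, then centrifuged. Parent and metabolites measured by UV/LC-MS. Percent unmetabolized obtained against reference solutions; three independent experiments.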

[6] = Stability in human plasma measured after 24 hrs by UV/LC-MS analysis; assay type: ADME, cell-free; conditions: read-out: Stability
In short: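 Compound (2 mM) incubated at 37 °C in pooled human plasma (55.7 mg protein/mL) with HEPES 25 mM, NaCl 140 mM, pH 7.4. Samples taken at 0–24 h and precipitated with cold acetonitrile. After centrifugation, supernatant analysed by UV/LC-MS. Three independent experiments.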

[7] = Toxicity in Tenebrio molitor coleoptera assessed as lethal dose measured for 7 days; conditions: time 7 day
In short: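 Tenebrio molitor beetles used within three days of metamorphosis. Compound dissolved in DMSO, 1 μL injected into the hemocoel between pronotum and elytron. Range-finding on 1 insect starting at 200 mg/kg. Dose then given to five insects with survival monitored 7 days, repeated until LD50 found, and confirmed in ten insects.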

| Structure (SMILES) | inhibition [1] | solubility thermodynamic [2] | Papp [3] | R% [4] | Stability [5] | remaining at 24 h [6] | LD50 at 168 h [7] |
| --- | --- | --- | --- | --- | --- | --- | --- |
| O=C(c1cc(O)ccc1F)N1CCC(Cc2cccc(Sc3cc(C(F)(F)F)ccn3)c2)CC1 | inactive | 0.00321 µg/mL (≈ 0.00655 µM) | 3.3 ×10⁻⁶ cm/s | 17.3% | 96.76% | 74.1% | 200 mg/kg |
| O=C(c1cccc(O)c1)N1CCC(Cc2cccc(Sc3cc(C(F)(F)F)ccn3)c2)CC1 | inactive |  |  |  |  |  |  |
| O=C(c1cccc(O)c1)N1CCC(Cc2ccc(F)c(Sc3cc(C(F)(F)F)ccn3)c2)CC1 | inactive |  |  |  |  |  |  |
| O=C(c1cc(O)ccc1F)N1CCN(Cc2cccc(Sc3cc(C(F)(F)F)ccn3)c2)CC1 | inactive | 5.47 µg/mL (≈ 11.1 µM) | 1.33 ×10⁻⁶ cm/s | 3.2% | 98.51% | > 99% | 300 mg/kg |
